What was measured:
Homo sapiens = organism: Homo sapiens; assay: Selectivity ratio of EC50 for PKCdelta (unknown origin) expressed in human LNCAP cells harboring GFP-tagged RasGRP3 to EC50 for GFP-tagged RasGRP3 (unknown origin) expressed in human LNCAP cells assessed as ERK1/2 phosphorylation; type: cell-based
[1] = target: T1, RAS guanyl-releasing protein 1 (Homo sapiens, UniProt O95267); assay: Activation of GFP-tagged RasGRP1 (unknown origin) expressed in HEK293 cells after 30 mins by immunoblot method; type: cell-based
T1 sequence (O95267 whole entry): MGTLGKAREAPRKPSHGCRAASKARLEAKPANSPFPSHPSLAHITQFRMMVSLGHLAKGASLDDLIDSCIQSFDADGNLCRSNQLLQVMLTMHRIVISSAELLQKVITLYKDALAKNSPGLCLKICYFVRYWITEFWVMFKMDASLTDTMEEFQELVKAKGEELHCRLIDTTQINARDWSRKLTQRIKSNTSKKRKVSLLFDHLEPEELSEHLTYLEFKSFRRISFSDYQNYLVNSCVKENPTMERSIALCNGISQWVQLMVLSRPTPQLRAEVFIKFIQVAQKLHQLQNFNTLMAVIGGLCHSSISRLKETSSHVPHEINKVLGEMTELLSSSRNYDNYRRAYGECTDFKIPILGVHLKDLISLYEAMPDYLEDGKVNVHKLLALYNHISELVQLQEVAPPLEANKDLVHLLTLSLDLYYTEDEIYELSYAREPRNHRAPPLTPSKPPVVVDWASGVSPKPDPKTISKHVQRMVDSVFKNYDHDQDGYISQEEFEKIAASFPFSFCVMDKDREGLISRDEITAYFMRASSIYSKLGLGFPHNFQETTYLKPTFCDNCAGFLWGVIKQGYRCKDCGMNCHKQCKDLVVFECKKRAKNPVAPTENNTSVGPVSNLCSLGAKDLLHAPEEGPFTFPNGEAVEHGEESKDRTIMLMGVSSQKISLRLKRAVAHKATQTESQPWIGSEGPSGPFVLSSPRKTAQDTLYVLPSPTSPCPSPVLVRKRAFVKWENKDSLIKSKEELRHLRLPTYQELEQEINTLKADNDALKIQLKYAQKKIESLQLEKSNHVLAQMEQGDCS
Method in brief: (§1)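 Cells expressing GFP-RasGRP1/3 (HEK293 or LNCaP, 48 h after plating, transfected; expression checked by fluorescence 24-48 h later) or Ramos with endogenous RasGRP3 treated with half-log increasing concentrations (max 10 µM), 1000 nM PMA or DMSO, 37 °C, 30 min, 5% CO2. RasGTP by Raf1 RBD bead pulldown and anti-Pan-Ras immunoblot; pERK by western blot. Band intensities normalized to 1000 nM PMA; EC50 from n = 3.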

[2] = target: T2, Ras guanyl-releasing protein 3 (Homo sapiens, UniProt Q8IV61); assay: Activation of GFP-tagged RasGRP3 (unknown origin) expressed in human LNCAP cells assessed as ERK1/2 phosphorylation after 30 mins by immunoblot method; type: cell-based; method in brief: as §1
T2 sequence (Q8IV61 whole entry): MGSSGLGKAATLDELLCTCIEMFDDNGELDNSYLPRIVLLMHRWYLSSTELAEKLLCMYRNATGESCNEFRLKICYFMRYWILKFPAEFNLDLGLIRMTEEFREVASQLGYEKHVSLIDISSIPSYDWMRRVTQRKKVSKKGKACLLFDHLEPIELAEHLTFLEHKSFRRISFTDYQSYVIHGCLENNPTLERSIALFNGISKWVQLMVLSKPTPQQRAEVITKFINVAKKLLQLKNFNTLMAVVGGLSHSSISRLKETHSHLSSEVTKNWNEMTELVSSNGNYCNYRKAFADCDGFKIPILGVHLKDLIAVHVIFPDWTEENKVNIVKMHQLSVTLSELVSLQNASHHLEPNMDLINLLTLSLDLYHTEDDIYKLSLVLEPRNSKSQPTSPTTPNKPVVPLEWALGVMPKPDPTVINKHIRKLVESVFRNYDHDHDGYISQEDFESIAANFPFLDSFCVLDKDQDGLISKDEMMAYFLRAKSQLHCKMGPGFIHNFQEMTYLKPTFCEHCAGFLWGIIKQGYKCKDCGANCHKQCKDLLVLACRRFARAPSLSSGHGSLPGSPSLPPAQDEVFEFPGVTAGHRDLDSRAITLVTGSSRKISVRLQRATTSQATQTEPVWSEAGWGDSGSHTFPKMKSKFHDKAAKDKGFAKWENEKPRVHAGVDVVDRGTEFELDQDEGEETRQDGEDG

[3] = target: T2, Ras guanyl-releasing protein 3; assay: Activation of GFP-tagged RasGRP3 (unknown origin) expressed in HEK293 cells assessed as ERK1/2 phosphorylation after 30 mins by immunoblot method; type: cell-based; method in brief: as §1
[4] = target: T2, Ras guanyl-releasing protein 3; assay: Displacement of [3H]PDBu from full length MBP-tagged human RasGRP3 expressed in Escherichia coli BL21 (DE3) after 5 mins by scintillation counting
Method in brief: (§2)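 Competition of [3H]PDBu binding by polyethylene glycol precipitation, with 100 µg/ml phosphatidylserine and ≤0.003% Triton X-100, 5 min at 37 °C. Proteins: full-length purified human PKCα, PKCε; full-length RasGRP1; MBP-RasGRP3 from E. coli BL21(DE3) induced with 0.3 mM IPTG 6 h at room temperature. Ki mean ± SEM of ≥2 experiments, triplicate points.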

[5] = target: T3, Protein kinase C epsilon type (Homo sapiens, UniProt Q02156); assay: Displacement of [3H]PDBu from full length recombinant human PKCepsilon expressed in baculovirus expression system after 5 mins by scintillation counting; method in brief: as §2
T3 sequence (Q02156 whole entry): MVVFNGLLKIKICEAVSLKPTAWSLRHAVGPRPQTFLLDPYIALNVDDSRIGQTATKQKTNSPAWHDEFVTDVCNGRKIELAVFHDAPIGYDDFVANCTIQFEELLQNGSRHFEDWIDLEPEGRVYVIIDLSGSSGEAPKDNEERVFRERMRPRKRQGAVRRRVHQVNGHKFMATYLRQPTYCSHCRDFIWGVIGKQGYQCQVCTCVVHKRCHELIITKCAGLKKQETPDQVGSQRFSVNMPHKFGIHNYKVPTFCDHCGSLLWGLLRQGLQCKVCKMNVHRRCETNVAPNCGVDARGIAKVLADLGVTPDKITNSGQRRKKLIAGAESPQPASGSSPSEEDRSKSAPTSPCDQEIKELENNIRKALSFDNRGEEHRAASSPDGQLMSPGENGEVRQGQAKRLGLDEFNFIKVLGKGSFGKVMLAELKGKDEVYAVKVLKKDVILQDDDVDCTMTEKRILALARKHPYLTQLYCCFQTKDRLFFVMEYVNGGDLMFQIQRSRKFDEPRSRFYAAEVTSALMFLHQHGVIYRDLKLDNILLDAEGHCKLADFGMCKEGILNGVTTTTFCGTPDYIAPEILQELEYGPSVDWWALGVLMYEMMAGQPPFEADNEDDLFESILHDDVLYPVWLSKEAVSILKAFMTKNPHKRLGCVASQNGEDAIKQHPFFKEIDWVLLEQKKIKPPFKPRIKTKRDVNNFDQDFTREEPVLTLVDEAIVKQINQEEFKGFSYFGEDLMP

For `Cn1cc(/C=C2\CC(CO)(COC(=O)C(C)(C)C)OC2=O)c2ccccc21` (stereo unspecified), the Ratio EC50 (Homo sapiens) was 2.8, the EC50 [1] was 860 nM and the EC50 [2] was 2980 nM. It also gave an EC50 [3] of 4660 nM, a Ki [4] of 1.75 nM and a Ki [5] of 78.9 nM.

From ChEMBL document CHEMBL4130626, “α-Arylidene Diacylglycerol-Lactones (DAG-Lactones) as Selective Ras Guanine-Releasing Protein 3 (RasGRP3) Ligands” (J Med Chem, 2018)
